Publication PMC7932937 (Clinical Pharmacokinetics, 2020)
Read-outs that look alike come from different tables or passages of the source.

Columns and labels:
[1] = tested on: baseline non-HDL-cholesterol; assay: Covariate analysis on baseline non-HDL-cholesterol in the PK/PD model; format: in vivo, people living with HIV; conditions: coadministration, final PK/PD model covariate
Outline: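 Indirect-response model linked to the final population PK model (plasma rosuvastatin by UHPLC-MS/MS; daily doses 5–20 mg). Drug inhibits kin, with kout = kin/baseline. Covariates (ARV regimen, comedications, diabetes, weight, AST, ALT, age) were tested on baseline only, by stepwise forward inclusion and backward deletion. Continuous covariates were median-centred (linear or allometric), categorical ones coded 0/1. Cholesterol was measured enzymatically (cholesterol oxidase).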

[2] = Population pharmacokinetic model; format: in vivo, people living with HIV
Outline: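 Adults with HIV on rosuvastatin 5–20 mg daily. Plasma came from a rich-sampling study and from sparse samples at cohort visits, 0.2–38.5 h post-dose, and was assayed by UHPLC-MS/MS. Models tested one or two compartments with first-order, zero-order or mixed absorption. Absorption parameters were fixed from the rich data. Between-subject variability was log-normal; residual error additive on the log scale. Covariate thresholds: ΔOFV 3.84 forward, 7.88 backward.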

[3] = cited from earlier work
[4] = literature values ref 12, 26, 27; cited from earlier work
[5] = estimated from full PK profiles (rich sampling), without variability
[6] = coadministered with cobicistat-boosted darunavir ref 20
[7] = coadministered with ritonavir-boosted atazanavir ref 19
[8] = coadministered with ritonavir-boosted darunavir ref 9
[9] = coadministered with ritonavir-boosted lopinavir ref 30

| SMILES | decrease in the baseline non-HDL-cholesterol value [1] | Cl decrease with boosted PIs that the study was powered to rule out ([2]; coadministered boosted PIs, univariate analysis) | absorption rate constant [2, 5] | duration of zero-order absorption [2, 5] | increase in rosuvastatin Vc ([2]; in women, univariate testing, not significant in multivariate analysis) | increase in rosuvastatin AUC0–24 [3, 6] | increase in rosuvastatin Cmax [3, 6] | increase in rosuvastatin AUC0–24 [3, 7] | increase in rosuvastatin Cmax [3, 7] | increase in rosuvastatin AUC0–24 [3, 8] | increase in rosuvastatin Cmax [3, 8] | increase in rosuvastatin AUC0–24 [3, 9] | increase in rosuvastatin Cmax [3, 9] | volume of distributions [4] |
| --- | --- | --- | --- | --- | --- | --- | --- | --- | --- | --- | --- | --- | --- | --- |
| Cc1cc(C#N)cc(C)c1Oc1nc(Nc2ccc(C#N)cc2)nc(N)c1Br [etravirine] | 14% |  |  |  |  |  |  |  |  |  |  |  |  |  |
| CC(C)c1nc(N(C)S(C)(=O)=O)nc(-c2ccc(F)cc2)c1/C=C/[C@@H](O)C[C@@H](O)CC(=O)O [rosuvastatin] |  | ≤ 22% | 0.306 h⁻¹ | 0.461 h | three-fold | 93% | 277% | 213% | 600% | 48% | 143% | 110% | 370% | 1255 to 4870 L |
